Starred links: 1 amine or outer side, 2 acyl side, 3 side chain; linkers in the order of their positions; H or OH if unused. Non-standard residues stand in square brackets, D forms with d. Residues, ends and D or L forms follow the SMILES beside them. *: point of attachment. Dmt = Cc1cc(O)cc(C)c1C[C@H](N)C(=O)O; εLys = N[C@@H](CCCCN[*:1])C(=O)[*:2]; Tic = O=C(O)[C@@H]1Cc2ccccc2CN1; NHBn = c1ccc(CN*)cc1; NHPh = c1ccc(N*)cc1
Assays:
[1] = target: Delta-type opioid receptor (Rattus norvegicus, UniProt P33533); test: Displacement of [3H]deltorphin 2 from delta opioid receptor in Sprague-Dawley rat brain P2 synaptosomal membrane
Chain of Delta-type opioid receptor (Rattus norvegicus, UniProt P33533) (P33533 whole entry): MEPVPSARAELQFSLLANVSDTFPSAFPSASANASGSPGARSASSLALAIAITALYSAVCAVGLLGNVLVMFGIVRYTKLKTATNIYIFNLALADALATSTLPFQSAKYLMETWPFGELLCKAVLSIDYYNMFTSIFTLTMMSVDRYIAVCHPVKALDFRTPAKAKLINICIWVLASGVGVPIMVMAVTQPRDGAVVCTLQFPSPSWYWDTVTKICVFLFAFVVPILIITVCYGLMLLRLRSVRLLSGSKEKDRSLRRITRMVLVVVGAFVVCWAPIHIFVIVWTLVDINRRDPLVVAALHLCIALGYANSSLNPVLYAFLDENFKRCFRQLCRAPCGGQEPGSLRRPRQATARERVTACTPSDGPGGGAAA
In short: (§1)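 Competition binding at equilibrium, 2.5 h at 23 °C, on rat brain P2 synaptosomes preincubated to remove endogenous opioids, stored at -80 °C in buffered 20% glycerol. Five to eight peptide doses, duplicate assays, 3-5 independent preparations. Filtration on polyethylenimine-soaked (0.1%) glass fibre filters, three washes in ice-cold buffered BSA; Ki by Cheng-Prusoff, mean ± SE.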

Mu-type opioid receptor [2] = target: Mu-type opioid receptor (Rattus norvegicus, UniProt P33535); test: Displacement of [3H]DAMGO 2 from mu opioid receptor in Sprague-Dawley rat brain P2 synaptosomal membrane; in short: as §1
Chain of Mu-type opioid receptor (Rattus norvegicus, UniProt P33535) (P33535 whole entry): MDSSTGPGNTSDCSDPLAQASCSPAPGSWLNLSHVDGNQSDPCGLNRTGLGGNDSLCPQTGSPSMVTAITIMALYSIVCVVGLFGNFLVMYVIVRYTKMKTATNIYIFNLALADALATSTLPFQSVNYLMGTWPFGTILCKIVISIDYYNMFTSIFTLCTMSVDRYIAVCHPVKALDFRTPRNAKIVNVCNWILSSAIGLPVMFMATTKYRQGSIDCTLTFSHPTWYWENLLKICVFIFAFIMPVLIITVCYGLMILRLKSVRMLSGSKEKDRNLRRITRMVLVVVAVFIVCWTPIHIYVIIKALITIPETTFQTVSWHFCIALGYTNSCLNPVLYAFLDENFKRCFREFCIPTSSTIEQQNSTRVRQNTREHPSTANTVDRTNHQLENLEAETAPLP

[3] = target: Delta-type opioid receptor (Mus musculus, UniProt P32300); test: Antagonist activity at delta opioid receptor in mouse vas deferens assessed as inhibition of electrically-stimulated contraction; assay type: functional, tissue-based; conditions: read-out: pA2 (converted)
Chain of Delta-type opioid receptor (Mus musculus, UniProt P32300) (P32300 whole entry): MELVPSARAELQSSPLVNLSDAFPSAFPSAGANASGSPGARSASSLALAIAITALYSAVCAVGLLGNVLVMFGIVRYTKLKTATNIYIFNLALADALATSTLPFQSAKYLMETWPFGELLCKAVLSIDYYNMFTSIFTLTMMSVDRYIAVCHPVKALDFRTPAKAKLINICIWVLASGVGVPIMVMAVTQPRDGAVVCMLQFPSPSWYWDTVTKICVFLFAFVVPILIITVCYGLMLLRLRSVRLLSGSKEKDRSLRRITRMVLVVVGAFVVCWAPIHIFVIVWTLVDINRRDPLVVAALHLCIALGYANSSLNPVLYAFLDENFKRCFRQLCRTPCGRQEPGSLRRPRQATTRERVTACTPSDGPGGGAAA
In short: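 Single mouse vas deferens in organ bath, balanced salt physiological buffer pH 7.5, electrically stimulated. Antagonism measured against δ-agonist deltorphin II; pA2 derived by Schild plot (method of Kosterlitz and Watt).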

[4] = target: T1, Opioid receptors; mu & delta (Rattus norvegicus) (UniProt P33533+P33535); test: Selectivity ratio of Ki for rat delta opioid receptor to Ki for rat mu opioid receptor; assay type: protein assay
T1 sequence (P33533 whole entry, looked up): as the sequence (P33533 whole entry) above
T1 sequence (P33535 whole entry, looked up): as the sequence (P33535 whole entry) above

Mu-type opioid receptor [5] = target: Mu-type opioid receptor (Cavia porcellus, UniProt P97266); test: Agonist activity at mu opioid receptor in Hartley guinea pig ileum assessed as inhibition of electrically-stimulated contraction; assay type: functional, tissue-based
Chain of Mu-type opioid receptor (Cavia porcellus, UniProt P97266) (P97266 whole entry): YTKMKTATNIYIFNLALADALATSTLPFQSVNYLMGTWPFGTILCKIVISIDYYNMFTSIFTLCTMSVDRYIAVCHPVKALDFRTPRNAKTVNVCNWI
In short: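 Myenteric plexus-longitudinal muscle strips (2-3 cm) from small intestine of male Hartley guinea pigs in organ bath, physiological buffer pH 7.5. Inhibition of electrically evoked contraction; IC50 (nM) from dose-response curves, mean ± SE of five or six separate tissue assays; endomorphin-2 as internal standard.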

[6] = target: T1, Opioid receptors; mu & delta (Rattus norvegicus); test: Selectivity ratio of Ki for mu opioid receptor to Ki for delta opioid receptor; assay type: protein assay

Row | Compound | Ki [1] | Ki (Mu-type opioid receptor [2]) | Kb [3] | Ratio Ki [4] | IC50 (Mu-type opioid receptor [5]) | Ratio Ki [6]
1 | Cc1cc(O)cc(C)c1C[C@H](N)C(=O)N1Cc2ccccc2C[C@H]1C(=O)NCCCC[C@H](N)C(=O)NCc1ccccc1 (H-[Dmt]-[Tic]-[εLys]-NHBn) | 1 nM | 0.6 nM | 15.5 nM | 1.7 | 553 nM | 
2 | Cc1cc(O)cc(C)c1C[C@H](N)C(=O)N1Cc2ccccc2C[C@H]1C(=O)NCCCC[C@H](NC(=O)OCc1ccccc1)C(=O)Nc1ccccc1 | 0.47 nM | 2.67 nM | 5.89 nM |  | 711 nM | 5.7
3 | Cc1cc(O)cc(C)c1C[C@H](N)C(=O)N1Cc2ccccc2C[C@H]1C(=O)NCCCC[C@H](NC(=O)OCc1ccccc1)C(=O)NCc1ccccc1 | 0.53 nM | 3.15 nM | 5.37 nM |  | 1450 nM | 5.9
4 | Cc1cc(O)cc(C)c1C[C@H](N)C(=O)N1Cc2ccccc2C[C@H]1C(=O)NCCCC[C@H](NC(=O)OCc1ccccc1)c1nc2ccccc2[nH]1 | 0.86 nM | 2.78 nM | 15.1 nM |  | 618 nM | 3.2
5 | CC(=O)N[C@@H](CCCCNC(=O)[C@@H]1Cc2ccccc2CN1C(=O)[C@@H](N)Cc1c(C)cc(O)cc1C)C(=O)NCc1ccccc1 | 0.21 nM | 3.43 nM | 8.51 nM |  | 1990 nM | 16.3
6 | Cc1cc(O)cc(C)c1C[C@H](N)C(=O)N1Cc2ccccc2C[C@H]1C(=O)NCCCC[C@H](N)C(=O)Nc1ccccc1 (H-[Dmt]-[Tic]-[εLys]-NHPh) | 2.02 nM | 0.89 nM | 12 nM | 2.3 | 515 nM | 
7 | CC(=O)N[C@@H](CCCCNC(=O)[C@@H]1Cc2ccccc2CN1C(=O)[C@@H](N)Cc1c(C)cc(O)cc1C)c1nc2ccccc2[nH]1 | 0.21 nM | 0.99 nM | 7.59 nM |  | 610 nM | 4.7
8 | CC(=O)N[C@@H](CCCCNC(=O)[C@@H]1Cc2ccccc2CN1C(=O)[C@@H](N)Cc1c(C)cc(O)cc1C)C(=O)Nc1ccccc1 | 0.22 nM | 2.57 nM | 6.61 nM |  | 486 nM | 11.7
9 | Cc1cc(O)cc(C)c1C[C@H](N)C(=O)N1Cc2ccccc2C[C@H]1C(=O)NCCCC[C@H](N)c1nc2ccccc2[nH]1 | 2.64 nM | 1.02 nM | 8.13 nM | 2.6 | 434 nM | 

— ChEMBL document CHEMBL1147884, “Further studies on the effect of lysine at the C-terminus of the Dmt-Tic opioid pharmacophore” (Bioorg Med Chem, 2007)
